Source: PubChem (several laboratories)
The list is not random: actives were taken first. Their share in the collection is about 1.9%.
Hsp70 act: switches on Hsp70 transcription. HeLa Hsp70 promoter luciferase reporter, luminescence; scaled: vehicle 0, proteasome-inhibitor control 100%. activation, % at 10 µM. 200,000 compounds, 0.04% hits. AID 1203;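 active = activation above the mean across all tested compounds plus 3 SD, cutoff set per campaign, cut at about 5.5% in these data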
Rad51 HR inh: blocks human Rad51 in homologous recombination. inhibition, % at 10 µM. hRad51 DNA strand exchange, fluorescence dequenching. Q06609. 200,000 compounds, 0.085% hits;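 active = inhibition above 40% at the single screening dose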
Target sequence (Q06609 whole entry, looked up): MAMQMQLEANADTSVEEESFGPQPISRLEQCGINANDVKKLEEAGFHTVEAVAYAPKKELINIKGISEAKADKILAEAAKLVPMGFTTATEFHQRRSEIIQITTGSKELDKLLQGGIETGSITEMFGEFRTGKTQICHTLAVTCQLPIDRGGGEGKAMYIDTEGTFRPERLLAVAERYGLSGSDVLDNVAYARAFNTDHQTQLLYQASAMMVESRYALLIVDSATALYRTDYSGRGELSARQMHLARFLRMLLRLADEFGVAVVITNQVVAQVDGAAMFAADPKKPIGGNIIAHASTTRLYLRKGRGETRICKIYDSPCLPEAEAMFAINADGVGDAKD
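Material: Human Rad51 nucleoprotein filaments preassembled on unlabelled ssDNA | Also added: Labelled 47-mer dsDNA for strand exchange | Dosing: Single dose, 10 µM final compound | Schedule: 30-min compound preincubation and 15-min exchange, both room temperature | Technique: Fluorescence dequenching at 485/520 nm | Measure: Percent inhibition relative to plate controls and blanks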
TAG inh: reduces triacylglycerol accumulation in H9c2 cells | Nile Red lipid (TAG) fluorescence; cells loaded with 200 µM oleic acid | inhibition, % at 12.5 µM | 230,000 compounds, 0.66% hits | AID 651582;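 active = pattern-corrected inhibition of lipid staining of at least 50% with the nuclear-stain viability signal not falling by more than 50%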
GAA850 FXN act: frataxin GAA850 promoter activation | activation, % at 6 µM | HEK293 lucGAA850 FXN promoter luciferase reporter, 24 h; percent of 10 µM SAHA response | 360,000 compounds, 0.56% hits | AID 540364;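 active = activation above the average of all compounds screened plus 3 SD, cutoff fixed separately per campaign, cut at about 7.5% in these data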
ABHD5 PLIN5 PPI: ABHD5-PLIN5 protein interaction inhibition. 360,000 compounds, 0.78% hits. inhibition, % at 4 µM. Split G. princeps luciferase complementation, luminescence, 4 h;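 active = inhibition above the mean inhibition across every tested compound plus 3 SD, cut at about 22% in these data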
HIF activator: HIF pathway transcriptional activation | U2OS HRE-luciferase reporter, luminescence; normalized: DMSO 0%, desferrioxamine 100% | activation, % at 7.5 µM (by protocol) | 300,000 compounds, 0.32% hits | AID 1910;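 active = mean activation of at least 10% of the iron chelator positive control signal, with at least half of replicates also reaching 10%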
A number is an active result; - = inactive; . = not tested or not shown.

SMILES | Hsp70 act | Rad51 HR inh | TAG inh | GAA850 FXN act | ABHD5 PLIN5 PPI | HIF activator
COc1ccc(S(=O)(=O)N(CC(=O)NC2CC2)Cc2ccccc2)cc1 | . | . | . | - | - | -
C=CCC[C@H](Cc1ccc(F)cc1)C(=O)OC[C@@H](Cc1c[nH]c2ccccc12)NC(=O)[C@H](CC=C)CC(=O)N(CCO)Cc1ccccc1 | . | . | 57 | - | - | .
Clc1cccc(OCCN2CCN(CCOc3cccc(Cl)c3)CC2)c1 | - | - | - | - | 22.8 | -
O=C(COC(=O)c1ccccc1Nc1ccccc1)NCc1ccccc1Cl | - | - | . | - | - | 683
O=C(Nc1ccccc1)Nc1cccc2nsnc12 | - | . | - | - | - | 11
CCCc1[nH]nc2c1C(c1ccoc1)C(C#N)=C(N)O2 (stereo unspecified) | - | . | . | - | - | 198
CCC[C@@H](CN1CCC[C@H]1CN1C(N)=NC[C@H]1CC(C)C)N1C[C@@H](Cc2ccccc2)N(CCc2ccc(Cl)c(Cl)c2)C1=N | . | . | - | - | 22.9 | .
Cc1ccc(-n2nc3c(=O)n(CC(=O)NCc4ccccc4)nc(C)c3c2C)cc1 | . | . | . | - | - | 89.4
COc1ccc(N2CCN(C(=O)CN(C)S(=O)(=O)c3cc(C)ccc3OC)CC2)cc1 | - | - | - | - | - | 464.5
N=c1c(C(=O)NCc2ccco2)cc2c(=O)n3ccccc3nc2n1Cc1ccccc1 | - | - | - | - | - | -
O=C(CSc1nnc(-c2ccco2)c(-c2ccco2)n1)Nc1ccccc1 | - | - | . | - | 26 | -
CCN(CC)S(=O)(=O)c1ccc2c(c1)N(CC(=O)N1CCCC1)C(=O)CO2 | . | . | . | - | - | -
CSc1ccccc1OCc1cc(C(=O)N2CCc3c(Cl)cccc3C2)no1 | . | . | . | - | - | -
C#CCOCCOCCOCCNc1nc(N2CCN(C(=O)[C@H]([C@@H](C)O)n3cc(CCCCN)nn3)CC2)nc(N2CCN(C(=O)[C@H](CCCCN)n3cc(CC(C)O)nn3)CC2)n1 (stereo partly specified) | . | . | - | - | - | .
Cc1ccc(C)c(Cc2c(C)nc(C)[nH]c2=O)c1 | - | - | . | - | - | -
O=C1CCc2cc(S(=O)(=O)NC(C(=O)NCc3cccnc3)c3ccccc3)ccc2N1 (stereo unspecified) | - | - | - | - | - | .
CC(C)CN(C(=O)COC(=O)C12CC3CC(CC(C3)C1)C2)c1c(N)n(Cc2ccccc2)c(=O)[nH]c1=O | . | . | - | - | - | -
CCN1CCN(Cc2ccc(NC(=O)c3ccc(C)c(NC(=O)c4cc(-c5ccc(Br)cc5)n[nH]4)c3)cc2C(F)(F)F)CC1 | . | - | 65.9 | - | - | -
COc1ccccc1NC(=O)CN(c1ccc(C23CC4CC(CC(C4)C2)C3)cc1)S(C)(=O)=O | - | . | . | 9.4 | - | -
Cc1ccc(S(=O)(=O)Nc2ccc3c(c2)nc(CCN2CCCC2)n3C)cc1 | . | . | . | - | - | -
COc1ccc(/C=C/C(=O)c2ccc3c(c2)OCCO3)cc1[N+](=O)[O-] | - | - | - | - | - | -
C=C1C(=O)CC2=C1[C@](Cc1ccc(F)cc1)(C(=O)OC)N(C(=O)c1ccccc1)C2 | . | . | . | . | - | .
O=C(CSc1nnc(CNc2ccc(F)cc2)n1Cc1ccco1)N1CCOCC1 | - | - | - | - | - | -
CCCC(C(=O)NC1CCCC1)N(Cc1ccccc1)C(=O)c1snc(C(N)=O)c1N (stereo unspecified) | . | . | . | - | - | -
COC(=O)COc1ccc(S(=O)(=O)NCCC2=CCCCC2)cc1C | - | 45 | . | - | - | -
SMILES | Hsp70 act | Rad51 HR inh | TAG inh | GAA850 FXN act | ABHD5 PLIN5 PPI | HIF activator
O=[N+]([O-])c1ccc(-c2nc(C(Cl)Cl)c3ccccc3n2)cc1 | . | . | 112 | - | - | -
Clc1cccc(Cc2c(-c3ccco3)nc3ccc(Br)cn23)c1 | . | . | . | . | 49 | .
N=c1c(C(=O)NCc2ccc(F)cc2)cc2c(=O)n3ccccc3nc2n1Cc1ccco1 | - | . | - | - | - | -
C#CCOCCOCCOCCNc1nc(N2CCN(C(=O)CCCCCCCCCCNC(=O)[C@H]([C@@H](C)CC)n3cc(CCCCN=C(N)N)nn3)CC2)nc(N2CCN(C(=O)CCCCCCCCCCNC(=O)[C@@H]([C@H](C)O)n3cc(C)nn3)CC2)n1 | . | . | - | - | 56.1 | .
Cc1ccc(S(=O)(=O)N2CC(O)C[C@H]2C(=O)OCC(=O)Nc2ccc(N3CCCCC3)cc2)cc1C (stereo partly specified) | . | . | - | - | - | -
Cc1ccc(/C=C/C(=O)Nc2ccc([N+](=O)[O-])cc2)o1 | - | - | . | - | 29 | -
CCOC(=O)COc1ccccc1/C=C\[N+](=O)[O-] | - | . | . | - | 62 | -
C#CCOCCOCCOCCNc1nc(N2CCN(C(=O)CCCCCCCCCCNC(=O)[C@H](CCCCN)n3cc(C[C@@H](C)CC)nn3)CC2)nc(N2CCN(C(=O)CCCCCCCCCCNC(=O)[C@@H]([C@H](C)O)n3cc(C)nn3)CC2)n1 | . | . | - | - | 53 | .
C=C1C(=O)C=C[C@]2(C)C[C@@H]3OC(=O)[C@](C)(O)[C@H]3C[C@@H]12 | . | - | 57 | - | - | -
CCOc1ccccc1N(CC(=O)N/N=C/c1cc(Br)ccc1OC)S(C)(=O)=O | - | - | . | - | - | 26
O=C1CCc2cc(S(=O)(=O)NC(C(=O)N3CCN(c4ccccn4)CC3)c3ccccc3)ccc2N1 (stereo unspecified) | - | 41.4 | - | - | - | -
CC(=O)Cn1c(=O)c2c(nc3n2CCCN3Cc2ccccc2)n(C)c1=O | . | . | . | - | - | 35.1
COc1ccc(/C=C/C(=O)c2ccccn2)cc1 | - | - | - | - | - | -
CCOc1ccc(S(=O)(=O)c2c[nH]c3ccccc3c2=O)cc1 | . | . | . | - | - | -
COC(=O)c1ccccc1NC(=O)C(=O)NCc1ccncc1 | - | - | - | - | - | -
O=C(/C=C/c1ccncc1)c1ccc(NC(=O)c2ccccc2F)cc1 | - | - | . | 12 | 95 | .
C[C@@H]1COC(=O)[C@@H](CC(=O)OC(C)(C)C)C/C=C\C[C@@H](CC(=O)NCCO)C(=O)N1 | . | . | - | - | - | .
O=C(/C(=C\c1ccccc1)c1nc2ccccc2[nH]1)c1ccc(Cl)cc1 | - | - | . | - | - | -
CCCS(=O)(=O)N1CCCC(C(=O)N2CCN(C(=O)OCC)CC2)C1 (stereo unspecified) | - | 69 | . | - | - | -
CC(=O)c1cccc(NC(=O)CSC(=O)c2ccccc2)c1 | - | - | . | - | - | 30
Cn1c(=O)c(/C=C/c2ccc(F)cc2)nc2ccccc21 | - | - | - | - | - | -
COc1ccc(OC)c(-c2cc(C(=O)Nc3ccccc3C(N)=O)c3ccccc3n2)c1 | . | . | - | - | - | -
CC#Cc1cc2c(cc1O)CCC1C2CCC2(C)C(O)CCC12 (stereo unspecified) | . | . | - | - | - | .
O=C1c2ccc3c4c(ccc(c24)C(=O)N1c1cccc(O)c1)C(=O)N(c1cccc(O)c1)C3=O | . | - | 67.9 | - | - | -
COC(=O)[C@@H]1C[C@]2(OC(=O)c3ccccc3)C=CC(=O)C[C@@H]2N1C(=O)OCc1ccccc1 | - | - | - | - | 45 | -
C[C@]12c3[nH]c4cc(-c5ccco5)ccc4c3CCN1C(=O)[C@@H](CC(=O)NCC13CC4CC(CC(C4)C1)C3)C[C@@H]2C(=O)N1CCOCC1 | . | . | - | - | - | .
CC(=O)NC12CC3CC(C1)CC(C(=O)N(C)CC(=O)Nc1cccc(F)c1)(C3)C2 | . | . | - | - | - | .
CCOc1ccc(/C=C/C(=O)c2ccc(-c3ccccc3)cc2)cc1 | - | - | . | - | - | -
CN(C)S(=O)(=O)c1cccc(NC(=S)N/N=C/c2cc(Br)ccc2O)c1 | . | - | - | - | - | 47.0
c1ccc(SSc2ccccn2)nc1 | . | . | - | - | 35 | -
